Compound activity as filed in PubChem BioAssay.
C8 TRAIL sens = viability loss with TRAIL in NB7+C8 cells, primary screen, TRAIL sensitizer project, cell-based, ATPlite luminescence. inhibition (viability loss, TRAIL sensitization), % at 10 µM. 360,000 compounds, 1% hits. AID 624354, 2012;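 active means compounds causing at least 50% loss of cell viability in the single-dose screen, relative to plate controls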
FLuc stim CS = FLuc activators, initial screening, artefact control for FLuc-dependent activation tests, biochemical, ATPlite luminescence; Luciferin 4-monooxygenase (Photinus pyralis), P08659; ATPlite luciferase biochemical, 10 min; 0 = ATP-free wells, 1 = DMSO control; activation factor at 10 µM; 200,000 tested, under 10 active; AID 1027, 2008;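 active means luciferase activation factor, scaled between plate controls, of at least 2 with compound at 10 µM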
Target sequence (P08659 whole entry, looked up): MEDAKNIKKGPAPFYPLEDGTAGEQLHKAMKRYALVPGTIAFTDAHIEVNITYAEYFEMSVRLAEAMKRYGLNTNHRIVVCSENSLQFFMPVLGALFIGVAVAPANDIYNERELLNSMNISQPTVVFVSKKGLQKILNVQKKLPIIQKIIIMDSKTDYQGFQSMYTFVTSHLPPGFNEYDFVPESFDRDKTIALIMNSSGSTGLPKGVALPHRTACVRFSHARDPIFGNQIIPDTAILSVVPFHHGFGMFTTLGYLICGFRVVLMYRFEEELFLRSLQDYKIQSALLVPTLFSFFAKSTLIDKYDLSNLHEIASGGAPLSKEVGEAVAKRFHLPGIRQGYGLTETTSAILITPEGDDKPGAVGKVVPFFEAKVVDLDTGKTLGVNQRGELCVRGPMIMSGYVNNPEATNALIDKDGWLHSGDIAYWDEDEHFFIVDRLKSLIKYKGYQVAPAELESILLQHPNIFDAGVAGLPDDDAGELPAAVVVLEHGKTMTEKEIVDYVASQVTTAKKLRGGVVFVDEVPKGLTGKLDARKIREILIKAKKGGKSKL
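Assay system: Luciferase/luciferin detection reagent, cell-free biochemical luciferase assay / Read-out: luciferase activation / Benchmarks: No-ATP low control, compound-free enzyme-plus-ATP high control / Medium: PBS buffer for ATP / Detection: luminescence measurement of luciferase light output / Schedule: 10 min at ambient temperature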
FLuc inhib CS = firefly luciferase enzyme inhibitors, primary screen, artefact control for luciferase-based inhibitor screens, biochemical, luminescence, ATPLite | Luciferin 4-monooxygenase (Photinus pyralis), P08659 | 10 min | inhibition, % at 10 µM | 200,000 compounds, 1.5% hits;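 active means inhibition above about 50% when tested at 10 µM, limit read from the data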
PPC-1+TRAIL kill = compounds killing PPC-1 cancer cells with TRAIL present, primary screen, TRAIL potentiator project, ATPLite luminescence, uHTS; PPC-1 cells + TRAIL, ATPLite viability luminescence; cell killing (% activity), % at 4 µM or 5 µM; 220,000 compounds, 0.41% hits; AID 1443, 2008;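 active means cell killing above 50% in the first pass at 4 µM, then a duplicate retest at 5 µM averaging 50% or more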
Large screens that a line does not name were inactive. Only some compounds are listed: those with a hit (about 1.6% of all), similar ones and a draw of the others.

CC(C)(C)c1ccc(C(=O)Nc2cccc([N+](=O)[O-])c2)cc1	C8 TRAIL sens 54.5, FLuc inhib CS 72.3
CCCCCCc1cc2cc(C(=O)Nc3ccccc3)c(=O)oc2cc1O	C8 TRAIL sens 60.3
CCc1ccc(Nc2nnc(SCC(=O)Nc3ccc(C(=O)O)cc3)s2)cc1	C8 TRAIL sens 59 (no result: FLuc stim CS, FLuc inhib CS)
CC1CCN(CCOc2ccc(OCc3ccccc3)cc2)CC1	none
O=C1C(=C(I)I)c2ccccc2-c2ccccc21	C8 TRAIL sens 93.7 (no result: FLuc stim CS, FLuc inhib CS, PPC-1+TRAIL kill)
Cc1ccn2cc(-c3cccc(NS(C)(=O)=O)c3)nc2c1	FLuc inhib CS 58.2
COc1ccc(NC(=O)c2cccc3c2C(=O)c2ccc(-c4ccc(F)cc4OCc4ccccc4)cc2S3(=O)=O)cc1	C8 TRAIL sens 59 (no result: FLuc stim CS, FLuc inhib CS, PPC-1+TRAIL kill)
CCCS(=O)(=O)NC(=O)C1(C)CCN(C(=O)Cc2ccc(OC)cc2)C1 (configuration not stated)	none (no result: FLuc stim CS, FLuc inhib CS, PPC-1+TRAIL kill)
O=C(Nc1ccon1)Nc1cccc(Cl)c1Cl	none (no result: FLuc stim CS, FLuc inhib CS, PPC-1+TRAIL kill)
C#CC(=O)CC1(CN(Cc2ccccc2)C(=O)OC(C)(C)C)CCCCC1	C8 TRAIL sens 94 (no result: FLuc stim CS, FLuc inhib CS, PPC-1+TRAIL kill)
O=C(O)c1cccc(CN2C(=O)SC(Nc3ccccc3)C2=O)c1 (configuration not stated)	none
COc1ccc(-c2[nH]ncc2-c2cscn2)c(O)c1	none
CC(C)c1ccc(N(CC(=O)NC2CCCC2)C(=O)CCC(=O)Nc2nccs2)cc1	none (no result: FLuc stim CS, FLuc inhib CS, PPC-1+TRAIL kill)
Cc1cccc(NC(=O)CCCNC(=O)c2ccc(Cl)cc2)n1	none (no result: FLuc stim CS, FLuc inhib CS, PPC-1+TRAIL kill)
CCOC(=O)CSc1nnc(NC(=O)c2ccc3c(c2)OCO3)s1	C8 TRAIL sens 70 (no result: FLuc stim CS, FLuc inhib CS, PPC-1+TRAIL kill)
CCN(c1ccccc1)S(=O)(=O)c1ccc(OC)c(NC(=O)c2cc(F)c(F)c(F)c2F)c1	C8 TRAIL sens 56 (no result: FLuc stim CS, FLuc inhib CS, PPC-1+TRAIL kill)
COc1cc(SC)ccc1C(=O)Nc1ccc(C)cc1	FLuc inhib CS 53.8
COc1ccc(N(C(=O)Cc2cccs2)C(C(=O)NC2CCCC2)c2ccncc2)cc1 (configuration not stated)	none (no result: FLuc stim CS, FLuc inhib CS, PPC-1+TRAIL kill)
O=C(Nc1ccccn1)c1ccc(-c2ccccc2)cc1	C8 TRAIL sens 82 (no result: FLuc stim CS, FLuc inhib CS, PPC-1+TRAIL kill)
CCCCN(CC)CCCNC(=O)C1c2ccccc2C(=O)N(C)C1c1cn(C)c2ccccc12 (configuration not stated)	C8 TRAIL sens 61
Cc1nnc(NC2=NCCC2)o1	none
N=c1c2c(n(Cc3ccc(Cl)c(Cl)c3)c3c1CCC3)CCCC2	C8 TRAIL sens 65
CCc1nc2ccc(C(=O)Nc3cccc(OC)c3)cn2c1N(CC)CCOC	none (no result: FLuc stim CS, FLuc inhib CS, PPC-1+TRAIL kill)
COc1cc(SC)ccc1C(=O)Nc1ccc(OCC(=O)N2CCOCC2)cc1	C8 TRAIL sens 85.8 (no result: FLuc stim CS, FLuc inhib CS, PPC-1+TRAIL kill)
N/C(=N\OC(=O)c1ccc(Cl)cc1Cl)c1ccc(Cl)cc1	C8 TRAIL sens 87, FLuc inhib CS 54
CCC(CC)C(=O)N1c2ccc(F)cc2CCC1C (configuration not stated)	none
COc1ccccc1CNC(=O)CNC(=O)c1sc2ccccc2c1Cl	none (no result: FLuc stim CS, FLuc inhib CS, PPC-1+TRAIL kill)
Cc1ccc2nc(N(CCCN(C)C)C(=O)c3ccc(S(=O)(=O)N4CCc5ccccc5C4)cc3)sc2c1	C8 TRAIL sens 76.5 (no result: FLuc stim CS, FLuc inhib CS, PPC-1+TRAIL kill)
CC[C@]12c3[nH]c4ccc(Cl)cc4c3CCN1C(=O)[C@@H](CC(=O)NCc1ccc(OC)c(OC)c1)C[C@@H]2C(=O)N1CCN(C(=O)c2ccco2)CC1	none (no result: FLuc stim CS, FLuc inhib CS, PPC-1+TRAIL kill)
COc1ccc(C(C(=O)NC2CCCCC2)N(C(=O)CCl)c2ccc(OC)cc2)cc1 (configuration not stated)	C8 TRAIL sens 96
Cc1ccc(/C=N/Nc2nncc(-c3ccccc3)n2)o1	none
CC1(c2nnnn2Cc2ccccc2)CCC(=O)N1Cc1cccc(C(F)(F)F)c1 (configuration not stated)	none (no result: FLuc stim CS, FLuc inhib CS, PPC-1+TRAIL kill)
Cc1ccc(NC(=O)CCN2C(=O)OC(C)(C)C2(C)O)cc1 (configuration not stated)	none
CC1(Cc2cc(Cl)ccc2C(F)(F)F)C(=O)Nc2cc(C(F)(F)F)ccc21 (configuration not stated)	none (no result: FLuc stim CS, FLuc inhib CS, PPC-1+TRAIL kill)
O=C1CC(Sc2nnnn2C2CCCCC2)C(=O)N1c1ccccc1 (configuration not stated)	FLuc inhib CS 57.1
COc1ccc(C(=O)/C=C/c2ccccc2)c(OC)c1	none
CC(=O)Nc1ccc(NC(=O)CSc2nnc(NC(=O)c3cccc(F)c3)s2)cc1	C8 TRAIL sens 53 (no result: FLuc stim CS, FLuc inhib CS, PPC-1+TRAIL kill)
COc1cccc(OCc2ccc(Cl)cc2)c1C#N	C8 TRAIL sens 59 (no result: FLuc stim CS, FLuc inhib CS)
Cn1c(-c2ccccc2)c(C(=O)CCl)c2ccccc21	C8 TRAIL sens 92
COC(=O)c1ccc(NC(=O)c2ccc3c(c2)OCO3)cc1	none
CN(C)S(=O)(=O)c1cccc(-c2cn3cc(Cl)ccc3n2)c1	none
